Columns and labels:
Rattus norvegicus [1] = assay: Reduction in peripheral blood lymphocytes in Lewis rat assessed as remaining circulating lymphocytes level at 30 mg/kg, po, qd for 5 days by automated hematology analyzer; type: functional
Summary of the method: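 Male Lewis rats were dosed daily at 30 mg/kg po for 5 days. Blood lymphocytes were counted on an automated hematology analyzer once a day, before the next dose, and expressed relative to the pretreatment baseline.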

Rattus norvegicus [2] = assay: Reduction in peripheral blood lymphocytes in stringent Dark Agouti to Lewis rat heterotopic vascular heart allotransplantation model at 30 mg/kg, po bid coadministered with 10 mg/kg, bid sotrastaurin measured post 50 days post transplant relative to untreated control; type: functional; set-up: scale not given: the % may be the effect or the level left
Summary of the method: (§1)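 DA donor hearts were grafted into Lewis recipients. Treatment started 3 days before transplantation: prodrug 30 mg/kg po b.i.d. (PEG200/water, pH 5) alone or with sotrastaurin 10 mg/kg po b.i.d. or everolimus 0.3 mg/kg po q.d. Grafts were followed to rejection or up to 50 days. Allografts were formalin-fixed, cut at 3 μm, stained with H&E and trichrome, and scored for rejection. Lymphocytes were counted weekly before dosing, and body weight was monitored.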

Rattus norvegicus [3] = assay: Toxicity in stringent Dark Agouti to Lewis rat heterotopic vascular heart allotransplantation model assessed as incidence of histopathological changes at 30 mg/kg, po bid coadministered with 10 mg/kg, bid sotrastaurin by hematoxylin and eosin staining; type: organism-based; details: in vivo
Summary of the method: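 DA hearts grafted into rat recipients. Test agent 30 mg/kg po b.i.d. (in PEG200/water, pH 5 with 0.1 M HCl) plus the PKC inhibitor 10 mg/kg po b.i.d. (in D-glucose/PEG400/water/0.1 M HCl), started 3 days before transplantation. The study ended at rejection or a set end point. Grafts were formalin-fixed and paraffin-embedded, and 3 μm sections were stained with H&E and trichrome. Acute cellular rejection (0–3R), vasculopathy and fibrosis were scored; lungs were also examined.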

Rattus norvegicus [4] = assay: Toxicity in stringent Dark Agouti to Lewis rat heterotopic vascular heart allotransplantation model assessed as compound tolerance at 30 mg/kg, po bid coadministered with 0.3 mg/kg, qd everolimus; type: organism-based; details: in vivo; summary of the method: as §1
Rattus norvegicus [5] = assay: Toxicity in stringent Dark Agouti to Lewis rat heterotopic vascular heart allotransplantation model assessed as change in body weight at 30 mg/kg, po bid coadministered with 10 mg/kg, bid sotrastaurin; type: organism-based; details: in vivo; summary of the method: as §1
Rattus norvegicus [6] = assay: Induction of capillary leakage in Lewis rat Evans blue dye lung leakage model assessed as thorax fluid level at 30 mg/kg, po bid measured after 24 hrs relative to untreated control; type: organism-based; set-up: dose 30 mg/kg, route oral; details: in vivo
Summary of the method: (§2)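 Male Lewis rats were gavaged twice daily with vehicle or 30 mg/kg in 30% PEG200/buffer. Evans blue dye (20 mg/2 mL NaCl/kg iv) was given under anesthesia at 5, 23 or 95 h. One hour later the rats were bled, lungs were perfused with saline, dried at 60 °C for 24 h, weighed, and dye was extracted in formamide (24 h, 37 °C). Thoracic fluid volume was also recorded.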

Rattus norvegicus [7] = assay: Induction of capillary leakage in Lewis rat Evans blue dye lung leakage model at 30 mg/kg, po bid measured 24 hrs after 6 hrs relative to untreated control; type: organism-based; set-up: dose 30 mg/kg, route oral; details: in vivo; summary of the method: as §2
[8] = Stability in pH 10 buffer assessed as compound remaining measured after 2 hrs by UPLC; type: physicochemical; details: read-out: Stability
Summary of the method: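 The ester was incubated in buffer at pH 7.4 or pH 10. Remaining ester and the hydrolysed carboxylic acid were followed over time by UPLC, at time points out to 82 h.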

[9] = Stability in pH 1 buffer by UPLC; type: physicochemical; details: read-out: Stability
[10] = Stability in pH 5 buffer by UPLC; type: physicochemical
Rattus norvegicus [11] = assay: Reduction in peripheral blood lymphocytes in Lewis rat assessed as remaining circulating lymphocytes level at 30 mg/kg, po administered as single dose measured 14 hrs post dose by automated hematology analyzer; type: functional
Summary of the method: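 Male Lewis rats receive a single oral dose of compound or vehicle, freshly made in 30% PEG200/buffer. Blood (<200 μL) is drawn by sublingual puncture under isoflurane 5% v/v at baseline and later time points. Lymphocytes are counted on an automated hematology analyzer, and each animal's change is expressed as percent of its own pre-treatment baseline.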

## COC(=O)[C@H](CCN(C)C)N(C)C(=O)c1c(C)cc(-c2cccc(NS(=O)(=O)c3cc(C)c(Cl)cc3C)c2)cc1C
Rattus norvegicus [1]
  Activity: 20%
Rattus norvegicus [2]
  Activity: 12%
Rattus norvegicus [3]
  Activity: Non-toxic
Rattus norvegicus [4]
  Activity: Non-toxic
Rattus norvegicus [5]
  Activity: Non-toxic
Rattus norvegicus [6]
  Activity: 2 mL
Rattus norvegicus [7]
  fold change (FC): 2.4
[8]
  remaining at 2 h: 52%
[9]
  half-life: > 53 h
[10]
  Stability: > 53 h
Rattus norvegicus [11]
  Activity: 21%
